Test results from ChEMBL document CHEMBL1148787, “Novel substituted (pyridin-3-yl)phenyloxazolidinones: antibacterial agents with reduced activity against monoamine oxidase A and increased solubility” (J Med Chem, 2007).
In brackets after ≈: the same amount, converted by molar mass.

Experiments:
[1] = Half life in Wistar rat at 10 mg/kg, iv; format: ADME, organism-based; set-up: dose 10 mg/kg, route intravenous; details: in vivo
How it was run: (§1)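 Groups of three Wistar Han rats; bolus injection via cannulated jugular vein at 2 or 10 mg/kg. Serial 200 µL whole-blood samples at time intervals; plasma levels by LC-MS/MS; parameters by noncompartmental analysis.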

[2] = Clearance in Wistar rat at 10 mg/kg, iv; format: ADME, organism-based; set-up: dose 10 mg/kg, route intravenous; details: in vivo; how it was run: as §1
[3] = Volume of distribution in Wistar rat at 10 mg/kg, iv; format: ADME, organism-based; set-up: dose 10 mg/kg, route intravenous; details: in vivo, read-out: Vdss; how it was run: as §1
Staphylococcus aureus = assay: Antibacterial activity against methicillin-susceptible Staphylococcus aureus AP601055; format: functional
How it was run: (§2)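 CLSI broth microdilution, 64 to 0.06 µg/mL, 2% DMSO final. Media: S. aureus, Mueller Hinton broth; H. influenzae, MHB plus 0.5% yeast extract, 15 µg/mL hematin, 1.5 µg/mL NAD; S. pneumoniae, MHB plus 0.65% lysed horse blood. 35 °C, aerobic (S. aureus) or 5% CO2.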

Streptococcus pneumoniae [4] = assay: Antibacterial activity against penicillin-susceptible Streptococcus pneumoniae AP671401; format: functional; how it was run: as §2
Streptococcus pneumoniae [5] = assay: Antibacterial activity against linezolid-resistant Streptococcus pneumoniae; format: functional
How it was run: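 Broth microdilution per CLSI guidelines. Compounds were dissolved in 100% DMSO and diluted to 2% DMSO (v/v), 64 to 0.06 µg/mL, in 2.2% (w/v) Mueller Hinton broth with 0.65% (v/v) lysed horse blood. Plates were incubated at 35 °C in 5% CO2 and read at 620 nm.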

Haemophilus influenzae = assay: Antibacterial activity against Haemophilus influenzae ATCC 51907; format: functional; how it was run: as §2
[6] = Solubility by nephelometric analysis; format: physicochemical
How it was run: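 Nephelometry after diluting compounds into the MAO-A assay mixture (100 mM potassium phosphate, pH 7.4).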

[7] = molecular target: T1, Amine oxidase [flavin-containing] A (Homo sapiens, UniProt P21397); assay: Inhibition of human liver MAOA expressed in yeast
T1 sequence (P21397 whole entry): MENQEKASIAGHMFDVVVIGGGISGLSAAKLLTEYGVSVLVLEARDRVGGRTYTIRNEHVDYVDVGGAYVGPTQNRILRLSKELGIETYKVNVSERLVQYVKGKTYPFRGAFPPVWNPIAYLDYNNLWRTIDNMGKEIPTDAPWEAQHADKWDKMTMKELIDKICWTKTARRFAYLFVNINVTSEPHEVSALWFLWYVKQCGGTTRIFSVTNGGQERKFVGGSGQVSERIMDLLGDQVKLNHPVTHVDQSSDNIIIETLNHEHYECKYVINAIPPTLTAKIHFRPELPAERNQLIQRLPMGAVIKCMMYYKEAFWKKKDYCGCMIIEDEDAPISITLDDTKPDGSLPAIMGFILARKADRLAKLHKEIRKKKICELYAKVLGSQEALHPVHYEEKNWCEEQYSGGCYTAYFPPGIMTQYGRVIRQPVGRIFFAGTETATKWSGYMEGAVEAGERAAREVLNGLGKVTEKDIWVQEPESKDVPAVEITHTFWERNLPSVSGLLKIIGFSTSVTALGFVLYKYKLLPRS

Cytochrome P450 1A2 = molecular target: T2, Cytochrome P450 1A2 (Homo sapiens, UniProt P05177); assay: Inhibition of human recombinant CYP1A2; format: ADME
T2 sequence (P05177 whole entry): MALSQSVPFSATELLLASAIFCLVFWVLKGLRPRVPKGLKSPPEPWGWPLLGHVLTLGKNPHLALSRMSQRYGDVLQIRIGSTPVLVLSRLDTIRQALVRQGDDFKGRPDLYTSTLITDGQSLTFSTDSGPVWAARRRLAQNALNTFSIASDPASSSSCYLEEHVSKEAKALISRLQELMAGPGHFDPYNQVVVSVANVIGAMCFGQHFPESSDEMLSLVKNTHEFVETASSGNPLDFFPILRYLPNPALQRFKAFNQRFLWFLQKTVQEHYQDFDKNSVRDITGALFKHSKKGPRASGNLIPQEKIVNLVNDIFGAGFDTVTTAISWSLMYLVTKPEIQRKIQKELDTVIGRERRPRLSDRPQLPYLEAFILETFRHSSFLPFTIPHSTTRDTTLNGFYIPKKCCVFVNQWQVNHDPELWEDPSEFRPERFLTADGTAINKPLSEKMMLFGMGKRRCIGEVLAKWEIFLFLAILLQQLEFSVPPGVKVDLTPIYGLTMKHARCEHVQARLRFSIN
How it was run: (§3)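 Recombinant human P450s, compound at 0.2-20 µM; fluorogenic substrates: 3-cyano-7-ethoxycoumarin (1A2), 7-methoxy-4-trifluoromethylcoumarin (2C9, 2C19), 7-methoxy-4-(aminomethyl)coumarin (2D6). Fluorescence detection; IC50 determined.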

Cytochrome P450 2C9 = Cytochrome P450 2C9 (Homo sapiens, UniProt P11712); assay: Inhibition of human recombinant CYP2C9; format: ADME; how it was run: as §3
Cytochrome P450 2C9, sequence (P11712 whole entry): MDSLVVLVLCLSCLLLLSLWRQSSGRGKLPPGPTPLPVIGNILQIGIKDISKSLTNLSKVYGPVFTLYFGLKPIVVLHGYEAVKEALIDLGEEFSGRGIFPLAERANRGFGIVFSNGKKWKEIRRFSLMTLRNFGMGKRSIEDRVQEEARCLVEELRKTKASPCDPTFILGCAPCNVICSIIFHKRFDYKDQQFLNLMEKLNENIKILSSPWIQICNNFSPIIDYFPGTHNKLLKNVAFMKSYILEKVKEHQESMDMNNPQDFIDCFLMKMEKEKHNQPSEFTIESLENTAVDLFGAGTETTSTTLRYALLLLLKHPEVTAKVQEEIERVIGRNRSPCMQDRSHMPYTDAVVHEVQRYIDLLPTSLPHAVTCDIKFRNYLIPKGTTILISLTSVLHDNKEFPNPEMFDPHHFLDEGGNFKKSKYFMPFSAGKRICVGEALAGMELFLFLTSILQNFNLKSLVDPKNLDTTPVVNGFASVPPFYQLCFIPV

Cytochrome P450 2C19 = Cytochrome P450 2C19 (Homo sapiens, UniProt P33261); assay: Inhibition of human recombinant CYP2C19; format: ADME; how it was run: as §3
Cytochrome P450 2C19, sequence (P33261 whole entry): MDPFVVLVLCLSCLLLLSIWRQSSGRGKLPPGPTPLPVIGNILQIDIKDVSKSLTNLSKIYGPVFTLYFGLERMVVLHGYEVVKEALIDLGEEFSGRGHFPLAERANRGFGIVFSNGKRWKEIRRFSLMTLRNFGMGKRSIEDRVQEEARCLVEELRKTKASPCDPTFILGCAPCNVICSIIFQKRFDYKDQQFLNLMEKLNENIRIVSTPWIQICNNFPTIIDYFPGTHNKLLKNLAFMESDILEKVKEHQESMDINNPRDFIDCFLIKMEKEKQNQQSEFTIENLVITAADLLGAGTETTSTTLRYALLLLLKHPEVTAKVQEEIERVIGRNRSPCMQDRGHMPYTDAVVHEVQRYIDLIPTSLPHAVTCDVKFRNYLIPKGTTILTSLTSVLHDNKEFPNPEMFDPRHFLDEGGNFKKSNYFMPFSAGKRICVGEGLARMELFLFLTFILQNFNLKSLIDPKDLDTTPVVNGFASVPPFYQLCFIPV

Cytochrome P450 2D6 = Cytochrome P450 2D6 (Homo sapiens, UniProt P10635); assay: Inhibition of human recombinant CYP2D6; format: ADME; how it was run: as §3
Cytochrome P450 2D6, sequence (P10635 whole entry): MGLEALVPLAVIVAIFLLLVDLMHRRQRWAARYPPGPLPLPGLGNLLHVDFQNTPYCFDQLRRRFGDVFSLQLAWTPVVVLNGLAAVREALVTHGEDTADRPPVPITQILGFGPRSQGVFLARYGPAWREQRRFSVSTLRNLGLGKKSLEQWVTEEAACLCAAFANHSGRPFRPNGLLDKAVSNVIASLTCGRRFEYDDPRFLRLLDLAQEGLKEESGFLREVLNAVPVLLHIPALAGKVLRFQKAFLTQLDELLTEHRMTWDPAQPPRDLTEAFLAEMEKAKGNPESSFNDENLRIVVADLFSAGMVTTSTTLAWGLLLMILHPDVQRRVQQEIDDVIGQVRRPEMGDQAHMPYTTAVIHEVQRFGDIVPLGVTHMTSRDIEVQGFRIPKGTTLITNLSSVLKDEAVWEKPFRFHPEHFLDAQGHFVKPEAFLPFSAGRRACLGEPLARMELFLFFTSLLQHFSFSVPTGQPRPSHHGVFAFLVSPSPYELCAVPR

Cytochrome P450 3A4 = Cytochrome P450 3A4 (Homo sapiens, UniProt P08684); assay: Inhibition of human recombinant CYP3A4; format: ADME
Cytochrome P450 3A4, sequence (P08684 whole entry): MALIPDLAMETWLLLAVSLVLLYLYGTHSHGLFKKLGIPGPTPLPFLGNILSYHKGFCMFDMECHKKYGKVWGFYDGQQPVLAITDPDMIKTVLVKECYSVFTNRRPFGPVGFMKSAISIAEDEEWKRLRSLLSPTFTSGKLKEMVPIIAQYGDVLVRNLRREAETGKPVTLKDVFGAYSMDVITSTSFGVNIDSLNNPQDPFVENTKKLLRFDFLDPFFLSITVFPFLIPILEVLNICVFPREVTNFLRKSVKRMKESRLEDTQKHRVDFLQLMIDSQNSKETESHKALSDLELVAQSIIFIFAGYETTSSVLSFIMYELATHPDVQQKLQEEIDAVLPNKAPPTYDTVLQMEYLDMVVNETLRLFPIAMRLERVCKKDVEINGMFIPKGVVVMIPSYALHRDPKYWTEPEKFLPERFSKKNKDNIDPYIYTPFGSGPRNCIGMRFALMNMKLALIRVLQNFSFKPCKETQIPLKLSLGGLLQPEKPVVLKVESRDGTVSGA

[8] = AUC in Wistar rat at 10 mg/kg, iv; format: ADME, organism-based; set-up: dose 10 mg/kg, route intravenous; details: plasma; how it was run: as §1
[9] = Oral bioavailability in Wistar rat at 10 mg/kg, po; format: ADME, organism-based; details: in vivo
How it was run: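 Wistar Han rats, groups of three; 10 mg/kg given by oral gavage, compared against iv dosing. Serial whole-blood sampling, plasma drug by LC-MS/MS, noncompartmental pharmacokinetic analysis.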

Homo sapiens = species: Homo sapiens; assay: Protein binding in human plasma; details: read-out: PPB (converted)
[10] = Half life in Wistar rat at 2 mg/kg, iv; format: ADME, organism-based; set-up: dose 2 mg/kg, route intravenous; details: in vivo; how it was run: as §1
[11] = Clearance in Wistar rat at 2 mg/kg, iv; format: ADME, organism-based; set-up: dose 2 mg/kg, route intravenous; details: in vivo; how it was run: as §1
[12] = Volume of distribution in Wistar rat at 2 mg/kg, iv; format: ADME, organism-based; set-up: dose 2 mg/kg, route intravenous; details: in vivo, read-out: Vdss; how it was run: as §1
Rattus norvegicus = assay: AUC in Wistar rat at 2 mg/kg, iv; format: ADME, organism-based, Plasma; set-up: dose 2 mg/kg, route intravenous; details: in vivo; how it was run: as §1
Mus musculus [13] = assay: AUC in Streptococcus pneumoniae 548 infected mouse lung infection model at 40 mg/kg/day, po; format: ADME, organism-based; set-up: route oral; details: in vivo
How it was run: (§4)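 CD-1 mice; oral gavage at 40 or 80 mg/kg. Groups of three sacrificed at timed intervals, whole blood taken by cardiac puncture; plasma treated with methanol containing internal standard and quantified by LC-MS/MS against standard curve.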

Mus musculus [14] = assay: AUC in Streptococcus pneumoniae 548 infected mouse lung infection model at 80 mg/kg/day, po; format: ADME, organism-based; set-up: route oral; details: in vivo; how it was run: as §4
Streptococcus pneumoniae [15] = assay: Antibacterial activity against Streptococcus pneumoniae 548 infected mouse lung infection model assessed as reduction in bacterial count at 40 mg/kg/day, po relative to control; format: functional
How it was run: (§5)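 Groups of 10 CD-1 mice infected intratracheally, 1 × 10^5 cfu/lung. Oral gavage of compound or vehicle started 18 h post-infection. Lungs removed 24 h after treatment start, homogenized, serially diluted onto Tryptic Soy agar with 5% sheep blood; log CFU reduction versus vehicle group.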

Streptococcus pneumoniae [16] = assay: Antibacterial activity against Streptococcus pneumoniae 548 infected mouse lung infection model assessed as reduction in bacterial count at 80 mg/kg/day, po relative to control; format: functional; how it was run: as §5

Row | Structure (SMILES) | MIC (Staphylococcus aureus) [µg/mL] | MIC (Streptococcus pneumoniae [4]) [µg/mL] | MIC (Streptococcus pneumoniae [5]) [µg/mL] | MIC (Haemophilus influenzae) [µg/mL] | solubility kinetic [6] [µM] | Ki [7] [µM] | IC50 (Cytochrome P450 1A2) [µM] | IC50 (Cytochrome P450 2C9) [µM] | IC50 (Cytochrome P450 2C19) [µM] | IC50 (Cytochrome P450 2D6) [µM] | IC50 (Cytochrome P450 3A4) [µM] | bioavailability [9] [%] | fraction unbound (Homo sapiens) | half-life [10] [min] | clearance [11] [mL/min/kg] | Vd [12] [L/kg] | AUC (Rattus norvegicus) [ug/hr.ml] | AUC (Mus musculus [13]) [ng·h/mL] | AUC (Mus musculus [14]) [ng·h/mL] | Log10 cfu (Streptococcus pneumoniae [16]) | also measured
1 | Cc1nccn1CC(=O)c1ccc(-c2ccc(N3C[C@H](Cn4ccnn4)OC3=O)cc2F)cn1 | 0.5 (≈ 1.08 µM) | 0.13 (≈ 0.282 µM) | 0.5 (≈ 1.08 µM) | 2 (≈ 4.33 µM) | 200 (≈ 92.3 µg/mL) | > 89 | > 20 | > 20 | > 20 | > 20 | > 20 | 100 | 0.25 | – | – | – | – | – | – | – | half-life [1]: 24 min; clearance [2]: 62 mL/min/kg; Vd [3]: 0.3 L/kg; AUC [8]: 1200 ng·h/mL
2 | Cc1cnc(C)n1CC(=O)c1ccc(-c2ccc(N3C[C@H](Cn4ccnn4)OC3=O)cc2F)cn1 | 0.25 (≈ 0.526 µM) | < 0.06 | 0.5 (≈ 1.05 µM) | 4 (≈ 8.41 µM) | 50 (≈ 23.8 µg/mL) | 19 | > 20 | > 20 | > 20 | > 20 | 10.7 | 73 | 0.1 | 108 | 10 | 1.4 | 3.3 | 17400 | 31000 | 2.57 | Log10 cfu (Streptococcus pneumoniae [15]): 1.94
3 | CCc1nccn1CC(=O)c1ccc(-c2ccc(N3C[C@H](Cn4ccnn4)OC3=O)cc2F)cn1 | 0.5 (≈ 1.05 µM) | < 0.06 | 0.5 (≈ 1.05 µM) | 4 (≈ 8.41 µM) | 100 (≈ 47.5 µg/mL) | > 44 | – | – | – | – | – | – | – | 36 | 23 | 0.9 | 1.6 | – | – | – | –
4 | CC(=O)NC[C@H]1CN(c2ccc(N3CCOCC3)c(F)c2)C(=O)O1 [LINEZOLID] | – | – | – | – | – | – | – | – | – | – | – | – | – | – | – | – | – | 45700 | 105000 | 3.89 | –
5 | Cc1cn(CC(=O)c2ccc(-c3ccc(N4C[C@H](Cn5ccnn5)OC4=O)cc3F)cn2)c(C)n1 | 0.25 (≈ 0.526 µM) | < 0.06 | 0.25 (≈ 0.526 µM) | 2 (≈ 4.21 µM) | 25 (≈ 11.9 µg/mL) | > 11 | – | – | – | – | – | 14 | 0.12 | 60 | 13 | 0.9 | 2.6 | – | – | – | –
